Measured values from ChEMBL document CHEMBL4673268, “The optimization of a novel selective antagonist for human M muscarinic acetylcholine receptor” (Bioorg Med Chem Lett, 2020).
Calls of active or inactive are those of the source. No cut-off for these calls is given here.

Columns and labels:
[1] = biological target: T1, Muscarinic acetylcholine receptor M2 (Homo sapiens, UniProt P08172); test: Displacement of [3H]-NMS from muscarinic M2 receptor (unknown origin) expressed in CHO-K1 cell membranes assessed as inhibition constant by radioligand competition analysis; parameters: species or system Cell membrane
T1 sequence (P08172 whole entry): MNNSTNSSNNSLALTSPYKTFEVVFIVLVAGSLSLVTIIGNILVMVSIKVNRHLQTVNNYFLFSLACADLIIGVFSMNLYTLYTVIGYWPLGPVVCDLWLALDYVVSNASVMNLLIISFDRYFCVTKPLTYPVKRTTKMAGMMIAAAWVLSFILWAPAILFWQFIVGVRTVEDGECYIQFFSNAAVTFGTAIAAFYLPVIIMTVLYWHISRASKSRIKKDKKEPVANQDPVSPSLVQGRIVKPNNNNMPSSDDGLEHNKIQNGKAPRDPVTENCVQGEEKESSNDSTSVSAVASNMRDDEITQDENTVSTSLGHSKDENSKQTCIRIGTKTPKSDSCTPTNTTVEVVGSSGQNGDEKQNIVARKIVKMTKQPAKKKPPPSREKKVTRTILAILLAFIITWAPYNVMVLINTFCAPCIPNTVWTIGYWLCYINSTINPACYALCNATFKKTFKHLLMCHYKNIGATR

[2] = biological target: T2, Muscarinic acetylcholine receptor M1 (Homo sapiens, UniProt P11229); test: Displacement of [3H]-NMS from muscarinic M1 receptor (unknown origin) expressed in CHO-K1 cell membranes assessed as inhibition constant by radioligand competition analysis; parameters: species or system Cell membrane
T2 sequence (P11229 whole entry): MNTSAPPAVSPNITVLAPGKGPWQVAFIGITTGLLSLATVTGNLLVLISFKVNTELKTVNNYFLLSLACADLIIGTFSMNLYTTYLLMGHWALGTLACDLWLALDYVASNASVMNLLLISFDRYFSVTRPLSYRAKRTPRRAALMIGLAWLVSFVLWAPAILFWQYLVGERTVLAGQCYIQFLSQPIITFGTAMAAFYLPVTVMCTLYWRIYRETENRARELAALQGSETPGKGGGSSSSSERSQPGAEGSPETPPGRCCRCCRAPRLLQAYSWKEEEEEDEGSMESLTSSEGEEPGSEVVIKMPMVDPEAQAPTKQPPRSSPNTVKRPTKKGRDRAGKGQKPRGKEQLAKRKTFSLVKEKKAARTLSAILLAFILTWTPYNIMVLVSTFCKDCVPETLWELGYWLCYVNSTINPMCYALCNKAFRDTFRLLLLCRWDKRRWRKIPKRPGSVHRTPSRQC
How it was run: (§1)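 Inhibition constants came from radioligand competition binding. Acetylcholine and atropine were included as positive controls for competitive binding. Values are given as mean ± SEM.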

[3] = biological target: T1, Muscarinic acetylcholine receptor M2; test: Antagonist activity at human muscarinic M2 receptor expressed in CHO cells co-expressing Galpha15 assessed as inhibition of acetylcholine-induced calcium mobilization relative to acetylcholine; type: functional, cell-based
[4] = biological target: T3, Muscarinic acetylcholine receptor M4 (Homo sapiens, UniProt P08173); test: Displacement of [3H]-NMS from muscarinic M4 receptor (unknown origin) expressed in CHO-K1 cell membranes assessed as inhibition constant by radioligand competition analysis; parameters: species or system Cell membrane; how it was run: as §1
T3 sequence (P08173 whole entry): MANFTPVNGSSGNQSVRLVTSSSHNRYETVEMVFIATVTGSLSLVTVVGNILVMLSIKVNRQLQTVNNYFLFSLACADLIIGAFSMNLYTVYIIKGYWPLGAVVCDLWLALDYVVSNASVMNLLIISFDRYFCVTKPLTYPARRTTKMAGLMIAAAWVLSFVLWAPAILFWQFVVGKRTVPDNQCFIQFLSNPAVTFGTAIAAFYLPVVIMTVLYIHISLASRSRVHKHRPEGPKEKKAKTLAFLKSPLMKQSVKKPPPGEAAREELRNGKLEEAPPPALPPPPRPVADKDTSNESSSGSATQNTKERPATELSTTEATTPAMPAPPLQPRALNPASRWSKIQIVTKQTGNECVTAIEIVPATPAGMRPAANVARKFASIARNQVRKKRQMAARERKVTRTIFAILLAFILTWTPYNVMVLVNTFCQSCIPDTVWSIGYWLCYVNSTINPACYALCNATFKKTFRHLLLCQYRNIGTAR

[5] = biological target: Muscarinic acetylcholine receptor M3 (Homo sapiens, UniProt P20309); test: Displacement of [3H]-NMS from muscarinic M3 receptor (unknown origin) expressed in CHO-K1 cell membranes assessed as inhibition constant by radioligand competition analysis; parameters: species or system Cell membrane; how it was run: as §1
[6] = biological target: T4, Muscarinic acetylcholine receptor M2 (Homo sapiens) (UniProt P08172); test: Antagonist activity at muscarinic M2 receptor (unknown origin) at 100 uM by acetylcholine titration assay; conditions: filed as antagonist
T4 sequence (whole entry): T1 sequence (P08172 whole entry)
How it was run: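 Acetylcholine titration curves were run in a radioligand binding format, without and with test ligand at 100 μM. A rightward shift of the ACh curve was taken to indicate negative allosteric modulation, and no shift to indicate orthosteric antagonism.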

Muscarinic acetylcholine receptor M3, sequence (P20309 whole entry): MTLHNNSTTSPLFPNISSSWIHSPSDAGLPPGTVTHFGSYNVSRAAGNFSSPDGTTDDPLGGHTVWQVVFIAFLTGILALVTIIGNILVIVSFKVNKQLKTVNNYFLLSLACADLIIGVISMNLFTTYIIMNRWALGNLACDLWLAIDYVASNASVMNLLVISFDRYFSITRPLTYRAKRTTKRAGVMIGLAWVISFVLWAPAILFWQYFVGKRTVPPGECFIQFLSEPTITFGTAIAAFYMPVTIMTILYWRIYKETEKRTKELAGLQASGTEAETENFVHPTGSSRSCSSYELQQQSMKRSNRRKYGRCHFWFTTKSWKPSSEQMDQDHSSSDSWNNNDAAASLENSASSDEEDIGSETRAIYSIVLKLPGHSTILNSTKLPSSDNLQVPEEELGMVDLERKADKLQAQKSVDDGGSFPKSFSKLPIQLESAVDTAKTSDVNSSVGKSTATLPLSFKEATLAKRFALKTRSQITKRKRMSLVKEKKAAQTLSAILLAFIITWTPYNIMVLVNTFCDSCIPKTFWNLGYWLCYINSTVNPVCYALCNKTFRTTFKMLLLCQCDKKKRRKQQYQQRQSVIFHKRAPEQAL

Row | Ki [1] [µM] | Ki [2] [µM] | IC50 [3] [µM] | Ki [4] [µM] | Ki [5] [µM] | Activity [6] | SMILES
1 | 16.6 | 51.3 | 70.8 | 50.1 | > 100 |  | O=C(CCN1CCCc2ccccc21)N1CCC(O)C1 (centres undefined)
2 |  | 1.12 |  | 58.9 | > 100 |  | O=C(CCN1CCCc2ccccc21)Nc1nccs1
3 | 3.31 | 7.59 | 0.977 | 8.71 | 25.7 |  | Cn1ccc(NC(=O)CCN2CCCc3ccccc32)n1
4 | 0.617 | 1.45 | 0.759 | 1.74 | 5.25 |  | O=C(CCN1CCCc2ccccc21)N1CCCC(CO)C1 (centres undefined)
5 | 2.29 | 5.01 | 0.427 | 12 | > 100 |  | Cn1ccc2c(NC(=O)CCN3CCCc4ccccc43)cccc21
6 | 13.2 | 23.4 | 15.1 | 17 | 33.1 |  | O=C(CCN1CCCc2ccccc21)N1CCC(O)CC1
7 |  | 0.245 |  | 0.257 | 2.57 |  | O=C(CCN1CCCc2ccccc21)NC1CCCC1
8 | 0.646 | 0.646 | 1.02 | 2.14 | 7.24 |  | O=C(CCN1CCCc2ccccc21)NCc1cccs1
9 | 0.389 | 2.88 | 0.617 | 1.38 | 7.41 |  | O=C(CN1CCCc2ccccc21)N1CCCC1
10 | 0.407 | 0.603 | 1.51 | 0.776 | 2.88 |  | CC1CCCN(C(=O)CCN2CCCc3ccccc32)C1 (centres undefined)
11 | 0.288 | 1.05 | 1.82 | 1.58 | 2.88 |  | O=C(CCN1CCCc2ccccc21)N1CCCC1
12 | 3.31 | 5.62 | 1.41 | 10.7 | 10.7 |  | O=C(CCN1CCCc2ccccc21)Nc1ccc(Cl)cc1
13 | 22.9 | 12.9 | 18.6 | 25.7 | 21.9 |  | CC(C)(C)OC(=O)N1CCN(CC(=O)n2c3ccccc3c3ccccc32)CC1
14 | 40.7 | > 100 | > 100 | 58.9 | 60.3 |  | O=C(CN1CCCc2cnccc21)N1CCCCC1
15 |  | 2.04 |  | 6.46 | 12.9 |  | O=C(CCN1CCCc2ccccc21)NCc1cccc(F)c1
16 | 50.1 | > 100 | 75.9 | > 100 | 95.5 |  | O=C(CN1CCc2ccc(F)cc21)N1CCCC1
17 | 2.45 | 44.7 | 4.9 | 6.31 | > 100 |  | CC1CCc2ccccc2N1CC(=O)N1CCCC1 (centres undefined)
18 | 6.17 | 33.1 | 29.5 | 18.6 | 53.7 |  | O=C(CCN1CCCc2ccccc21)N1CCCC(O)C1 (centres undefined)
19 | 0.912 | 9.33 | 0.339 | 4.07 | 26.3 |  | O=C(CCN1CCCc2ccccc21)Nc1cccc2ccccc12
20 | 3.63 | 28.2 | 7.41 | 8.91 | 52.5 |  | CC1CCc2ccccc2N1CC(=O)N1CCCCC1 (centres undefined)
21 |  | 0.229 |  | 0.158 | 1.74 |  | O=C(CCN1CCCc2ccccc21)NC1CCCCC1
22 |  | 0.263 |  | 0.214 | 0.776 |  | O=C(CCN1CCCc2ccccc21)Nc1ccccc1

Row | Ki [1] [µM] | Ki [2] [µM] | IC50 [3] [µM] | Ki [4] [µM] | Ki [5] [µM] | Activity [6] | SMILES
23 |  | 0.302 |  | 0.288 | 0.977 |  | CC1CCN(C(=O)CCN2CCCc3ccccc32)CC1
24 | 1.23 | 2.63 | 1.12 | 4.37 | 12 |  | O=C(CCN1CCCc2ccccc21)NCc1ccco1
25 | 3.55 | 17.4 | 20.4 | 15.8 | 32.4 |  | COC1CN(C(=O)CCN2CCCc3ccccc32)C1
26 |  | 14.1 |  | 14.1 | 29.5 |  | O=C(CCN1CCCc2ccccc21)Nc1cccnn1
27 |  | > 100 |  | 87.1 | > 100 |  | O=C(CN1CCCc2ccc(O)cc21)N1CCCCC1
28 | 95.5 | > 100 | 52.5 | > 100 | > 100 |  | CC1CCCCN1CC(=O)n1c2ccccc2c2ccccc21 (centres undefined)
29 | 0.417 | 2.88 | 0.437 | 1.23 | 11 |  | O=C(CN1CCCc2ccccc21)N1CCCCC1
30 | 5.13 | 14.1 | 19.1 | 11.7 | 32.4 |  | O=C(CCN1CCCc2ccccc21)N1CCCC1CO (centres undefined)
31 | 3.24 | 6.31 | 3.16 | 5.25 | 8.51 |  | CC1CCCCN1C(=O)CCN1CCCc2ccccc21 (centres undefined)
32 | 21.4 | 100 | > 100 | 74.1 | 79.4 | Active | CC1Cc2ccccc2N1CC(=O)N1CCCC1 (centres undefined)
33 | 0.575 | 1.05 | 0.776 | 0.891 | 4.57 |  | O=C(O)C1CCCN1C(=O)CCN1CCCc2ccccc21 (centres undefined)
34 | 3.63 | 11.5 | 10.7 | 7.24 | 31.6 |  | O=C(CCN1CCCc2ccccc21)N1CCCCC1CO (centres undefined)
35 | 1.7 | 4.47 | 12 | 5.75 | 11.5 |  | O=C(CCN1CCCc2ccccc21)N1CCC1
36 |  | 43.7 |  | 91.2 | 44.7 |  | CCn1c2ccccc2c2ccc(NCC(=O)N3CCCCC3)cc21
37 | 18.6 | 17.8 | 24.5 | 21.4 | 66.1 |  | Cc1ccc2c(c1)CCCN2CC(=O)N1CCCCC1
38 |  | 27.5 |  | 17.8 | 55 |  | CC1CCCC(C)N1C(=O)CCN1CCCc2ccccc21 (centres undefined)
39 | > 100 | > 100 | > 100 | > 100 | > 100 |  | O=C(CN1CCc2ccc(Br)cc21)N1CCCCC1
40 |  | 1.15 |  | 1.12 | 3.55 |  | C[C@@H]1CCC[C@H](C)N1C(=O)CCN1CCCc2ccccc21
41 | 64.6 | > 100 | > 100 | > 100 | > 100 |  | O=C(CCN1CCCc2ccccc21)Nc1ccc(O)cc1F
42 | 5.13 | 14.1 | 17.4 | 12.9 | 43.7 |  | O=C(CCN1CCCc2ccccc21)N1CCC[C@H]1CO
43 | 43.7 | 93.3 | > 100 | > 100 | 85.1 |  | O=C(CN1CCCc2cnccc21)N1CCCC1
44 | > 100 |  | > 100 | > 100 | > 100 | Active | CC1Cc2ccccc2N1CC(=O)N1CCCCC1 (centres undefined)
